Assay results: publication PMC2705627 (Journal of immunology (Baltimore, Md. : 1950), 2008)
“Also recorded” adds a separate entry of the source. Residues, ends and D or L forms follow the SMILES beside them. *: point of attachment. For = O=C*

Columns and labels:
[1] = biological target: T1, mFPR1 (Mus musculus, UniProt P33766); experiment: Ca2+ mobilization in mFPR1-RBL cells; assay type: cell-based
T1 sequence (P33766 1-364): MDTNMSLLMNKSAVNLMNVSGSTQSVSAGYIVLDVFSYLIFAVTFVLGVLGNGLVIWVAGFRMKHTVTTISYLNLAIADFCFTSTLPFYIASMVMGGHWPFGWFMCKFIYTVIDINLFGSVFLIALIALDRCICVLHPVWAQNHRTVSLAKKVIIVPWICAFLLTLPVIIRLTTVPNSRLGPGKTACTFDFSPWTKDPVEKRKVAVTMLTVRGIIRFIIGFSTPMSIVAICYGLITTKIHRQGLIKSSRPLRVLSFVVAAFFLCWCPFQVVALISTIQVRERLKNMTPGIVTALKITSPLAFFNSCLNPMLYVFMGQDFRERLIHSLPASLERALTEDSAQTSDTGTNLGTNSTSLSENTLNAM

[2] = system: WT neutrophils; experiment: Superoxide production, WT neutrophils; assay type: cell-based, mouse (C57BL/6)
Method in brief: (§1)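 Bone-marrow neutrophils from age- and gender-matched mfpr1-/- and WT C57BL/6 mice (8–10 wk), 5 × 10^6 cells/ml in HBSS with 0.5% BSA. Preincubated 5 min at 37°C with isoluminol, 40 U/ml HRP and 5 μM cytochalasin B. Chemiluminescence: 5 min basal, then every minute for 15 min after agonist. SOD controls; 200 ng/ml PMA time course. Peptide responses as area under curve over first 10 min; two experiments in triplicate.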

[3] = system: mfpr1^-/- neutrophils; experiment: Superoxide production, mfpr1-/- neutrophils; assay type: cell-based, mouse (mfpr1^-/-)
Method in brief: as §1

[4] = system: mouse neutrophils; experiment: Ex vivo chemotaxis; assay type: cell-based; conditions: CD1 mice, Transwell, 30 min, 37°C
Method in brief: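 Bone marrow neutrophils from CD1 mice, purified on a Nycoprep/72% Percoll gradient after RBC lysis. Cells at 5 × 10^6 cells/ml in HBSS/0.5% BSA, prewarmed 20 min at 37°C. Agonist placed in BSA-precoated lower wells under 3 μm pore inserts, cells added on top. After 30 min at 37°C, cells in the bottom chamber were counted. Counts with ligand in both chambers were subtracted to remove chemokinesis.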

[5] = system: mouse neutrophils; experiment: Ca2+ mobilization, mouse bone marrow neutrophils; assay type: cell-based
[6] = system: mouse neutrophils; experiment: Superoxide production, mouse bone marrow neutrophils; assay type: cell-based
Method in brief: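 Isoluminol-enhanced chemiluminescence on mouse bone-marrow neutrophils at 5 × 10^6 cells/ml in HBSS with 0.5% BSA, preincubated 5 min at 37°C with isoluminol, 40 U/ml HRP and 5 μM cytochalasin B. Basal reading 5 min, then agonist at graded concentrations, read each minute for 15 min; SOD controls run in parallel. Cumulative superoxide taken as area under curve over first 5 min; two experiments in duplicate.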

[7] = biological target: T1, mFPR1; experiment: ERK1/2 phosphorylation in mFPR1-RBL cells; assay type: cell-based; conditions: Western blot
Method in brief: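 RBL-2H3 cells stably expressing mFPR1 (G418-selected; DMEM, 20% FBS, 250 μg/ml G418), with untransfected RBL cells as control. Cultured 24 h, serum-starved 4 h, then stimulated at graded concentrations for various times. Lysed in ice-cold SDS loading buffer, sonicated, boiled. Western blot for phospho-ERK1/2, with total ERK1/2 as loading control. Two independent experiments.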

[8] = system: mock-transfected RBL cells; experiment: ERK1/2 phosphorylation in mock-transfected RBL cells; assay type: cell-based, rat; conditions: at the concentrations tested (10 nM, 1 μM)
Method in brief: (§2)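 Stably transfected or mock-transfected RBL-2H3 cells cultured 24 h, serum-starved 4 h, then stimulated over various time intervals. Stopped on ice in SDS-PAGE loading buffer, sonicated and boiled. Western blot with anti-phospho-ERK1/2 (1/1000), loading checked with anti-ERK1/2 (1/1000), HRP anti-rabbit secondary (1/3000). Two independent experiments.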

[9] = system: mFPR2; experiment: ERK1/2 phosphorylation in mFPR2-RBL cells; assay type: cell-based, mouse; conditions: at the concentrations tested; data not shown
Method in brief: as §2

[10] = system: mouse neutrophils; experiment: Degranulation; assay type: cell-based, mouse (C57BL/6)
Method in brief: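 WT C57BL/6 and mfpr1-/- bone-marrow neutrophils preincubated with 10 μM cytochalasin B in HBSS, 20 mM HEPES (pH 7.4), 0.1% BSA: 15 min on ice, then 15 min at 37°C. Stimulated 10 min at 37°C, chilled and spun. Supernatant mixed 1:1 with 10 mM 4-methylumbelliferyl β-D-glucuronide (pH 4.0, 0.1% Triton X-100) 15 min at 37°C. Glycine/EDTA stop (pH 10.4); fluorescence 365/460 nm, as % of lysate total.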

[11] = system: mfpr1^-/- neutrophils; experiment: Degranulation; assay type: cell-based, mouse (mfpr1^-/-); conditions: KO
Method in brief: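 Bone marrow neutrophils from 8-10 wk mfpr1-/- mice (C57BL/6 background) and matched WT mice. Cells preincubated with 10 μM cytochalasin B in HBSS, 20 mM HEPES pH 7.4, 0.1% BSA, 15 min on ice then 15 min at 37°C. Stimulated 10 min at 37°C, then chilled. Supernatant reacted with 4-methylumbelliferyl β-D-glucuronide (pH 4.0), 15 min at 37°C. Fluorescence read at 365/460 nm. Release expressed as % of total from Triton X-100 lysate.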

[12] = biological target: T1, mFPR1; conditions: cited from earlier work
[13] = system: mouse neutrophils; conditions: cited from earlier work
[14] = biological target: T1, mFPR1; conditions: cited from earlier work; remark: listed apart in the source
[15] = system: mouse neutrophils; conditions: mice; cited from earlier work
[16] = system: human neutrophils; conditions: cited from earlier work
[17] = system: human formyl peptide receptor (FPR) 1; conditions: cited from earlier work
[18] = system: FPRL1; conditions: b40: fMIVIL ref 22; b3: fMLF ref 16; cited from earlier work
[19] = system: mFPR2; conditions: vs mFPR1; cited from earlier work
[20] = system: neutrophils from cow; conditions: cited from earlier work
[21] = system: neutrophils from pig; conditions: cited from earlier work
[22] = system: neutrophils from dog; conditions: cited from earlier work
[23] = system: neutrophils from cat; conditions: cited from earlier work
[24] = system: neutrophils from mfpr1-deficient mice; conditions: ex vivo; cited from earlier work

Compound: CC[C@H](C)[C@H](NC(=O)[C@H](CCSC)NC=O)C(=O)N[C@@H](Cc1ccccc1)C(=O)N[C@@H](CC(C)C)C(=O)O [fMIFL, N-formyl-Met-Ile-Phe-Leu] (For-MIFL-OH)
- EC50 [1]: 10 nM

Compound: CC[C@H](C)[C@H](NC(=O)[C@H](CCSC)NC=O)C(=O)N[C@H](C(=O)N[C@H](C(=O)N[C@@H](CC(C)C)C(=O)O)[C@@H](C)CC)C(C)C [fMIVIL, N-formyl-Met-Ile-Val-Ile-Leu] (For-MIVIL-OH)
- EC50 [1]: 10 nM

Compound: CCCCCCCCCCCCCC(=O)O[C@@H]1[C@@H](C)[C@@]2(O)[C@@H](C=C(CO)C[C@]3(O)C(=O)C(C)=C[C@@H]23)[C@@H]2C(C)(C)[C@]12OC(C)=O [phorbol ester, phorbol myristate ester]
- superoxide production on phorbol ester stimulation, WT neutrophils ([2]; 200 ng/ml phorbol myristate ester, WT compared with KO): responded similarly
- superoxide production on phorbol ester stimulation, mfpr1-/- neutrophils ([3]; 200 ng/ml phorbol myristate ester, KO compared with WT): responded similarly

Compound: N-formyl-Met-Leu-Phe [fMLF]
- neutrophil migration at 100 nM [4]: did not stimulate significant neutrophil migration
- Ca2+ mobilization at 10 nM ([5]; 10 nM, FLIPR dye): but not fMLF
- lowest concentration with evident Ca2+ mobilization ([5]; not evident below 100 nM): ≥ 100 nM
- superoxide production at 5 μM relative to fMIVIL and fMIFL ([6]; 5 μM): about one-half
- threshold concentration for superoxide generation ([6]; isoluminol chemiluminescence, 37°C): above 1 μM
- concentration inducing Ca2+ flux ([1]; mFPR1-RBL): above 1 μM
- ERK1/2 phosphorylation at 10 nM ([7]; 10 nM): but not at 10 nM
- ERK1/2 phosphorylation at 1 μM ([7]; 1 μM): could induce ERK1/2 phosphorylation
- ERK1/2 phosphorylation in mock-transfected RBL cells [8]: none of the peptides was able to induce detectable phosphorylation
- ERK1/2 phosphorylation in mFPR2-RBL cells [9]: none of the peptides was able to induce detectable phosphorylation
- superoxide production, WT neutrophils ([2]; C57BL/6 WT): less potent
- superoxide production, mfpr1-/- neutrophils ([3]; mfpr1^-/-): very little superoxide was generated
- β-glucuronidase release, percent of cell-associated enzyme ([10]; 10 μM (maximal concentration used), WT neutrophils): 5%
- β-glucuronidase release relative to maximal release by fMIVIL and fMIFL ([10]; 10 μM fMLF): about one-half
- lowest concentration with significant β-glucuronidase release ([10]; WT neutrophils, not significant below 1 μM): ≥ 1 µM
- β-glucuronidase release at 100 nM, mfpr1-/- neutrophils ([11]; 100 nM): none of the three peptides was able to induce β-glucuronidase release
- β-glucuronidase release above 1 μM, mfpr1-/- neutrophils ([11]; peptide concentrations above 1 μM): only a small amount of enzyme was released
- ERK1/2 phosphorylation at 50 nM [12]: but not fMLF
- potency loss on mouse neutrophils vs human neutrophils ([13]; less potent for mouse than for human neutrophils): 100 -fold
- concentration required for mouse neutrophil activation ([13]; mouse neutrophils, ref 17 (ref 17, 20)): requiring micromolar concentrations for cell activation; also recorded: requires micromolar concentrations; also recorded: micromolar concentration range
- agonist concentration required for calcium mobilization [14]: ≥ 100 nM
- fMLF concentration required for degranulation and superoxide production [15]: 5 to 10 µM
- ERK1/2 phosphorylation in human neutrophils [16]: rapid phosphorylation of the MAPKs ERK1/2
- concentration inducing bactericidal functions in human neutrophils ([16]; human neutrophils): nanomolar concentrations
- agonist activity at human FPR1 [17]: potent agonist
- affinity/response at FPRL1 [18]: low affinities; also recorded: low-affinity receptor for fMLF
- response of mFPR2 to fMLF [19]: responds even more weakly
- response of cow neutrophils [20]: do not respond
- response of pig neutrophils [21]: do not respond
- response of dog neutrophils [22]: do not respond
- response of cat neutrophils [23]: do not respond
- responsiveness of mfpr1-deficient neutrophils to fMLF [24]: decreased responsiveness

Compound: Superoxide dismutase
- effect on detection of superoxide ([6]; SOD, 250 units, added 10 min before stimulation with 1 μM peptide): effectively inhibited the detection of superoxide
